Hits are enriched below; roughly 4.9% of the tested compounds scored in any of these assays.
STAT1 blocker = STAT1 signaling inhibition; NIH 3T3 STAT1-luciferase reporter, IFN-gamma, luminescence; 200,000 compounds, 0.35% hits; inhibition, % at 5.5 µM;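 active means inhibition above a set limit, the mean inhibition across all tested compounds plus 3 SD, cut at about 34% in these data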
STAT1 act = activators of IFN-gamma induced STAT1 signaling; NIH 3T3 STAT1-luciferase reporter, luminescence; 100% = IFN-gamma alone, no compound; activation (% of control), % at 5.5 µM; 200,000 compounds, 2.6% hits; AID 932;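 active means activation above the screen-wide mean activation plus 3 SD, cut at about 130% in these data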
STAT3 inh = reduces IL-6 driven STAT3 reporter signal; U3A cells, IL-6 STAT3-luciferase reporter, luminescence; host cell line lacks STAT1; inhibition, % at 5.5 µM; 190,000 compounds, 0.89% hits; AID 862;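 active means inhibition above the mean inhibition across all screened compounds plus 3 SD, cut at about 44% in these data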
NF-kB neuron act = raises NF-kB expression in human neuronal cells; NF-kB reporter expression; active compounds read high; fold change at 12.5 µM; 190,000 compounds, 1.6% hits; in the data active means fold change above about 3.3
APP 5'UTR act = activates APP 5'UTR luciferase reporter; SH-SY5Y APP 5'UTR luciferase reporter, luminescence; zero percent = DMSO vehicle wells; activation, % at 2 µM; 190,000 compounds, 1% hits; AID 1276;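 active means activation above a set limit, based on mean plus 3 SD of controls, cut at about 140% in these data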
STAT3 activator = activators of IL-6 induced STAT3 signaling; AID 871; U3A cells, IL-6 STAT3-luciferase reporter, luminescence; 100% = signal with IL-6 EC80 alone; activation (% of control), % at 5.6 µM; 190,000 compounds, 0.91% hits;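 active means activation above the screen-wide mean of compound activation plus 3 SD, cut at about 130% in these data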
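Assay system – human STAT1-deficient U3A cells with stable STAT3-luciferase reporter · Also added – IL-6 (33 ng/mL) · Schedule – compound 1 h, then IL-6 6 h at 37 °C · Technique – reporter luminescence signal · Evaluation – % activation versus median of IL-6-stimulated wells · Benchmarks – IL-6-only wells as 100% reference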
Each line names hits and unclear results; the compound was inactive in the other large screens.

Cc1csc2nc(CSc3nc4ccccc4o3)c(Br)n12	STAT1 act 146
Cc1csc(=N)n1-c1ccc(Cl)cc1	STAT1 act 136.7
O=C(NCCc1ccccc1)c1cccs1	STAT1 act 142
CSc1nnc(-c2ccccc2SC)o1	none
CN(C)N1C(N)=C(C#N)C(c2cccs2)C2=C1CC(C)(C)CC2=O (configuration not stated)	none
Cc1ccc(NC(=O)c2cc(-n3cnnc3)ccc2Cl)cc1	none
Cc1ccc(NC(=O)c2snc3ccc(Cl)cc23)cc1C	STAT1 act 130
COC(=O)c1sccc1NC(=O)c1cccc(OC)c1	STAT3 activator 134.9
CCCOc1ccc(/C=N/Nc2ccccc2[N+](=O)[O-])c(O)c1	APP 5'UTR act 172.7
CCOC(=O)CC1=NN(c2ccccc2)C(=O)/C1=C\c1ccc(OC)cc1OC	none
O=C(Nc1cc2c(cc1Cl)OCCCO2)c1ccc(F)cc1	STAT1 act 145
Cc1nc2nc(-c3ccccc3)cn2nc1C	NF-kB neuron act 4.74
COc1ccc(/C=C(\C#N)C(=O)NCC2CCCO2)cc1OC (configuration not stated)	none
COCC[N+]1(C)CCCCC1	none (no result: NF-kB neuron act)
Cc1ccc(OCc2nc(-c3ccccn3)no2)c(Br)c1	STAT1 blocker 48, STAT3 inh 83, NF-kB neuron act 4.4, APP 5'UTR act 150
CS(=O)(=O)c1nc(-c2cccs2)cc(C(F)(F)F)n1	STAT1 blocker 50
Cc1ccc(CSc2nnc(CNc3ccc(F)cc3)o2)cc1	none
CCC(=O)Nc1ccc(NC(=O)c2cccc(OC)c2)nc1	STAT1 act 128.6
Cc1ccc2[nH]c(-c3ccccc3)cc(=O)c2c1	NF-kB neuron act 6
CC(=O)CSc1ccc(-c2nc3cc(C)c(C)cc3[nH]2)cn1	STAT1 blocker 85, STAT3 inh 103
COC(=O)c1c(NC(=O)Nc2ccc(Cl)cc2)sc(C)c1C	none (no result: APP 5'UTR act)
Cc1nccn1CC(=O)N/N=C/c1cccc(O)c1	none
O=c1[nH][nH]cc1C=Nc1ccccc1O	NF-kB neuron act 6.2
COc1cccc([C@@H]2Oc3ccc(OC)cc3C(=O)[C@H]2O)c1	NF-kB neuron act 5.7, APP 5'UTR act 146
O=Cc1ccc(-c2nc3ccccc3s2)o1	STAT1 act 129.5, APP 5'UTR act 143.1
CC(C)(C)c1ccc(C(=O)N/N=C/c2cccc(Cl)c2)cc1	none (no result: APP 5'UTR act)
Nc1[nH]nc2ncc3cc4ccccc4nc3c12	STAT1 act 139
Cc1cc(/C=N/NC(=O)c2cccs2)c(C)n1-c1cnccn1	STAT1 act 146.6
CCOc1ccc(NC(=O)c2ccccn2)cc1	STAT1 blocker 59.2, STAT3 inh 98.1
CN1CCN(/N=C/c2ccc(Br)cc2)CC1	STAT1 act 129
Cc1cc(C(=O)CSc2ncccn2)c(C)n1Cc1ccco1	NF-kB neuron act 4.3, APP 5'UTR act 141
CSc1nc2ccc(NS(=O)(=O)c3cccc(Cl)c3Cl)cc2s1	none
CCS(=O)(=O)n1nc(-c2ccccc2)cc1N	none
Cc1ccc(-c2csc(NC(=O)c3ccno3)n2)cc1	STAT1 act 131
Fc1ccc(Nc2ccc3ccccc3n2)c(F)c1	STAT1 blocker 44.2, STAT3 inh 72.4, NF-kB neuron act 10.6, APP 5'UTR act 199.5
O=C(Nc1ncc(Cc2cccc(Cl)c2)s1)C1CCCO1 (configuration not stated)	none
COc1ccc(-c2cc(C3CCN(c4cc(Cl)nc(N)n4)CC3)[nH]n2)cc1	none
O=C(Nc1ccc(OC(F)F)c(Cl)c1)c1ccccn1	STAT1 act 146.5, NF-kB neuron act 9.44, APP 5'UTR act 138.9
Cc1ccc(NC(=O)C2OCCc3ccccc32)cc1 (configuration not stated)	none
CCn1c(COc2cccc3cccnc23)nnc1SC(F)F	none
COc1cc(CNCCN(C)C)c(Br)cc1OC1CCCC1	none
Cc1ccc2nc(NC(=O)c3ccc(-c4nc5ccccc5s4)s3)sc2c1	none
CC1CN(C(=O)c2ccc(COc3ccc(C(C)C)cc3)o2)CC(C)O1 (configuration not stated)	STAT1 act 129, STAT3 activator 133
O=C1CN(CC(=O)Nc2cccc(Cl)c2Cl)c2ccccc2N1	STAT3 activator 149
O=C(NC1CCCCCC1)C(=S)NCCc1ccccc1	none
O=c1oc2ccccc2c(Nc2ccc3ccccc3c2)c1[N+](=O)[O-]	STAT3 activator 133
O=C(Cc1ccccc1)N/N=C/c1ccc2c(c1)OCO2	none
O=C(Nc1ccc(Br)cc1)c1cnccn1	none
c1ccc(C2=Nc3ccccc3OC2)cc1	STAT1 act 131.9, NF-kB neuron act 4.78
Cc1cc(Cl)ccc1NC(=S)NCC(C)C	none
Cc1ccc(NC(=O)c2cc(-c3ccco3)on2)cc1C	STAT1 act 132
CC(Sc1ccsc1[N+](=O)[O-])C(=O)N1CCN(c2ccccn2)CC1 (configuration not stated)	none
O=C(N/N=C/c1ccccc1Cl)c1cccc(F)c1	STAT1 act 148
Cc1ccc(OCCOc2ccc(Cl)cc2Cl)c([N+](=O)[O-])n1	none
O=C(/C=C/c1ccccc1)Nc1cc(C(=O)O)cc(C(=O)O)c1	none
Cc1c(-c2ccccc2)nc2ccccc2c1C(=O)NCc1cccs1	none
O=C(OCc1nc2ccccc2s1)c1cccc(S(=O)(=O)N2CCOCC2)c1	STAT1 act 130.3, STAT3 activator 139.0
CN(CC1CCCO1)S(=O)(=O)c1ccc(C(=O)Nc2nc3cc4c(cc3s2)OCO4)cc1 (configuration not stated)	STAT3 inh 82.1 (no result: NF-kB neuron act)
COC(=O)c1cc(Cl)c(NC(=O)c2ccc(F)cc2)cc1OC	none
Cc1noc(NS(=O)(=O)c2ccc(N/C=C\C(=O)c3cccs3)cc2)c1C	none
CC1=C(C(=O)OCC2CCCO2)C(c2coc3ccc(C)cc3c2=O)C2=C(CCCC2=O)N1 (configuration not stated)	none
Cc1ccc(SCc2nc(-c3ccccn3)no2)cc1	none
Cc1nc(SCC(=O)Nc2nc3ccccc3s2)c(C#N)c(C)c1C	STAT1 blocker 57.9, STAT3 inh 87.7
N/C(=N\N=C\c1ccc(O)cc1)c1nonc1N	NF-kB neuron act 5.1
Cc1ccc(/C=N/NC(=O)c2cc(C3CC3)nc3ccccc23)o1	none
CCC(C)N=C1Sc2nc3ccc(C)cc3cc2CN1CCOC (configuration not stated)	none
CCOc1ccc(-c2nc(CCl)cs2)cc1	NF-kB neuron act 3.8
c1ccc(-c2cnc(CSc3nnc4ccccn34)o2)cc1	STAT1 act 137
COCc1nnc(NC(=O)c2cc(Cl)ccc2OC)s1	none
Cc1ccc(NC(=O)c2noc3c2CCc2ccccc2-3)cc1	STAT1 act 131
CCc1ccc(C(=O)Nc2nnn(CC)n2)cc1	NF-kB neuron act 3.7
